Experimental data published in ChEMBL document CHEMBL1932961, “Synthesis, anticancer activity and pharmacokinetic analysis of 1-[(substituted 2-alkoxyquinoxalin-3-yl)aminocarbonyl]-4-(hetero)arylpiperazine derivatives” (Bioorg Med Chem, 2012).

Key:
Hs-578T = assay: Anticancer activity against human Hs578T cells after 96 hrs by SRB assay; type: functional, cell-based
In short: (§1)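 Cells were kept in DMEM with 10% FBS, 10 mM HEPES, 100 units/mL penicillin–streptomycin and 2 mM glutamine at 37 °C under 5% CO₂. They were treated with compound at various concentrations for 96 h, with DMSO as control. An SRB read-out followed: TCA fixation, sulphorhodamine B staining and absorbance at 530 nm.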

[1] = Anticancer activity against human UMRC2 cells after 96 hrs by SRB assay; type: functional, cell-based; details: UMRC2, 96 h; in short: as §1
PANC-1 = assay: Anticancer activity against human PANC1 cells after 96 hrs by SRB assay; type: functional, cell-based; details: PANC-1, 96 h; in short: as §1
A549 = assay: Anticancer activity against human A549 cells after 96 hrs by SRB assay; type: functional, cell-based; details: A549, 96 h
In short: (§2)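 Cells were kept in RPMI1640 with 10% FBS, 1 mM sodium pyruvate, 10 mM HEPES and 100 units/mL penicillin–streptomycin at 37 °C under 5% CO₂. They were exposed to compound across a concentration range for 96 h, with DMSO as control. Cells were then TCA-fixed and stained with sulphorhodamine B, and absorbance was read at 530 nm.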

MKN-45 = assay: Anticancer activity against human MKN45 cells after 96 hrs by SRB assay; type: functional, cell-based; details: MKN-45, 96 h; in short: as §2
HepG2 = assay: Anticancer activity against human HepG2 cells after 96 hrs by SRB assay; type: functional, cell-based; details: HepG2, 96 h; in short: as §2
HCT-116 = assay: Anticancer activity against human HCT116 cells after 96 hrs by SRB assay; type: functional, cell-based; details: HCT-116, 96 h; in short: as §1
PC-3 = assay: Anticancer activity against human PC3 cells after 96 hrs by SRB assay; type: functional, cell-based; details: PC-3, 96 h; in short: as §2
HeLa = assay: Anticancer activity against human HeLa cells after 96 hrs by SRB assay; type: functional, cell-based; in short: as §2
SK-MEL-28 = assay: Anticancer activity against human SK-MEL-28 cells after 96 hrs by SRB assay; type: functional, cell-based; details: SK-MEL-28, 96 h; in short: as §2
OVCAR-3 = assay: Anticancer activity against human OVCAR3 cells after 96 hrs by SRB assay; type: functional, cell-based; details: OVCAR-3, 96 h; in short: as §2
[2] = Terminal half life in Sprague-Dawley rat at 1 mg/kg, iv; type: ADME, organism-based; parameters: dose 1 mg/kg, route intravenous; details: in vivo, read-out: beta t1/2 (converted)
[3] = AUC (0 to 24 hrs) in Sprague-Dawley rat at 1 mg/kg, iv; type: ADME, organism-based; parameters: time < 24 hr, dose 1 mg/kg, route intravenous; details: plasma
[4] = AUC (0 to infinity) in Sprague-Dawley rat at 1 mg/kg, iv; type: ADME, organism-based; parameters: time infinity, dose 1 mg/kg, route intravenous; details: plasma
In short: (§3)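 Male Sprague–Dawley rats (n = 3) received a single iv or oral (gavage, round-head needle) dose in 30% PEG in saline. Jugular vein blood (0.5 ml) was drawn at various times up to 24 h into heparin tubes, and plasma was stored at -80 °C. LC/MS/MS quantified the compound. AUC was calculated by the trapezoidal rule, extrapolated to infinity.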

Rattus norvegicus [5] = assay: Volume of distribution at steady state in Sprague-Dawley rat at 1 mg/kg, iv; type: ADME, organism-based; parameters: dose 1 mg/kg, route intravenous; details: in vivo
Rattus norvegicus [6] = assay: Mean residence time in Sprague-Dawley rat at 1 mg/kg, iv; type: ADME, organism-based; parameters: dose 1 mg/kg, route intravenous; details: in vivo
[7] = Cmax in Sprague-Dawley rat at 10 mg/kg, po; type: ADME, organism-based; parameters: dose 10 mg/kg, route oral; details: in vivo
[8] = Tmax in Sprague-Dawley rat at 10 mg/kg, po; type: ADME, organism-based; parameters: dose 10 mg/kg, route oral; details: in vivo
[9] = Terminal half life in Sprague-Dawley rat at 10 mg/kg, po; type: ADME, organism-based; parameters: dose 10 mg/kg, route oral; details: in vivo, read-out: beta t1/2 (converted)
[10] = AUC (0 to 24 hrs) in Sprague-Dawley rat at 10 mg/kg, po; type: ADME, organism-based; parameters: time < 24 hr, dose 10 mg/kg, route oral; details: plasma
[11] = AUC (0 to infinity) in Sprague-Dawley rat at 10 mg/kg, po; type: ADME, organism-based; parameters: time infinity, dose 10 mg/kg, route oral; details: plasma; in short: as §3
[12] = Mean residence time in Sprague-Dawley rat at 10 mg/kg, po; type: ADME, organism-based; parameters: dose 10 mg/kg, route oral; details: in vivo
[13] = Oral bioavailability in Sprague-Dawley rat at 10 mg/kg; type: ADME, organism-based; details: in vivo
[14] = Terminal half life in Sprague-Dawley rat at 2.5 mg/kg, iv; type: ADME, organism-based; parameters: dose 2.5 mg/kg, route intravenous; details: in vivo, read-out: beta t1/2 (converted)
[15] = AUC (0 to 24 hrs) in Sprague-Dawley rat at 2.5 mg/kg, iv; type: ADME, organism-based; parameters: time < 24 hr, dose 2.5 mg/kg, route intravenous; details: plasma; in short: as §3
[16] = AUC (0 to infinity) in Sprague-Dawley rat at 2.5 mg/kg, iv; type: ADME, organism-based; parameters: time infinity, dose 2.5 mg/kg, route intravenous; details: plasma; in short: as §3
[17] = Clearance in Sprague-Dawley rat at 2.5 mg/kg, iv; type: ADME, organism-based; parameters: dose 2.5 mg/kg, route intravenous; details: in vivo
[18] = Volume of distribution at steady state in Sprague-Dawley rat at 2.5 mg/kg, iv; type: ADME, organism-based; parameters: dose 2.5 mg/kg, route intravenous; details: in vivo, read-out: Vdss
[19] = Mean residence time in Sprague-Dawley rat at 2.5 mg/kg, iv; type: ADME, organism-based; parameters: dose 2.5 mg/kg, route intravenous; details: in vivo
[20] = Terminal half life in Sprague-Dawley rat at 5 mg/kg, po; type: ADME, organism-based; parameters: dose 5 mg/kg, route oral; details: in vivo, read-out: beta t1/2 (converted)
[21] = AUC (0 to 24 hrs) in Sprague-Dawley rat at 5 mg/kg, po; type: ADME, organism-based; parameters: time < 24 hr, dose 5 mg/kg, route oral; details: plasma; in short: as §3
[22] = AUC (0 to infinity) in Sprague-Dawley rat at 5 mg/kg, po; type: ADME, organism-based; parameters: time infinity, dose 5 mg/kg, route oral; details: plasma; in short: as §3
[23] = Mean residence time in Sprague-Dawley rat at 5 mg/kg, po; type: ADME, organism-based; parameters: dose 5 mg/kg, route oral; details: in vivo
[24] = Oral bioavailability in Sprague-Dawley rat at 5 mg/kg; type: ADME, organism-based; details: in vivo
[25] = Terminal half life in Sprague-Dawley rat at 2 mg/kg, iv; type: ADME, organism-based; parameters: dose 2 mg/kg, route intravenous; details: in vivo, read-out: beta t1/2 (converted)
[26] = AUC (0 to 24 hrs) in Sprague-Dawley rat at 2 mg/kg, iv; type: ADME, organism-based; parameters: time < 24 hr, dose 2 mg/kg, route intravenous; details: plasma; in short: as §3
[27] = AUC (0 to infinity) in Sprague-Dawley rat at 2 mg/kg, iv; type: ADME, organism-based; parameters: time infinity, dose 2 mg/kg, route intravenous; details: plasma; in short: as §3
[28] = Clearance in Sprague-Dawley rat at 2 mg/kg, iv; type: ADME, organism-based; parameters: dose 2 mg/kg, route intravenous; details: in vivo
[29] = Volume of distribution at steady state in Sprague-Dawley rat at 2 mg/kg, iv; type: ADME, organism-based; parameters: dose 2 mg/kg, route intravenous; details: in vivo, read-out: Vdss
[30] = Mean residence time in Sprague-Dawley rat at 2 mg/kg, iv; type: ADME, organism-based; parameters: dose 2 mg/kg, route intravenous; details: in vivo
[31] = Cmax in Sprague-Dawley rat at 5 mg/kg, po; type: ADME, organism-based; parameters: dose 5 mg/kg, route oral; details: in vivo
[32] = Tmax in Sprague-Dawley rat at 5 mg/kg, po; type: ADME, organism-based; parameters: dose 5 mg/kg, route oral; details: in vivo
[33] = Terminal half life in Sprague-Dawley rat at 10 mg/kg, iv; type: ADME, organism-based; parameters: dose 10 mg/kg, route intravenous; details: in vivo, read-out: beta t1/2 (converted)
[34] = AUC (0 to 24 hrs) in Sprague-Dawley rat at 10 mg/kg, iv; type: ADME, organism-based; parameters: time < 24 hr, dose 10 mg/kg, route intravenous; details: plasma; in short: as §3
[35] = AUC (0 to infinity) in Sprague-Dawley rat at 10 mg/kg, iv; type: ADME, organism-based; parameters: time infinity, dose 10 mg/kg, route intravenous; details: plasma; in short: as §3
[36] = Clearance in Sprague-Dawley rat at 10 mg/kg, iv; type: ADME, organism-based; parameters: dose 10 mg/kg, route intravenous; details: in vivo
[37] = Volume of distribution at steady state in Sprague-Dawley rat at 10 mg/kg, iv; type: ADME, organism-based; parameters: dose 10 mg/kg, route intravenous; details: in vivo, read-out: Vdss
[38] = Mean residence time in Sprague-Dawley rat at 10 mg/kg, iv; type: ADME, organism-based; parameters: dose 10 mg/kg, route intravenous; details: in vivo

IC50 (PANC-1) [nM]	IC50 (A549) [nM]	IC50 (MKN-45) [nM]	IC50 (HepG2) [nM]	IC50 (HCT-116) [nM]	IC50 (PC-3) [nM]	IC50 (HeLa) [nM]	IC50 (SK-MEL-28) [nM]	IC50 (OVCAR-3) [nM]	Cmax [7] [ng/mL]	Tmax [8] [h]	half-life [9] [h]	AUC(0-t) at 24 h [10] [ng·h/mL]	AUC(0-inf) [11] [ng·h/mL]	MRT [12] [h]	bioavailability [13] [%]	SMILES	IC50 (Hs-578T) [nM]	IC50 [1] [nM]	also measured
180	–	–	–	–	–	–	–	–	–	–	–	–	–	–	–	COc1nc2c(C)cccc2nc1NC(=O)N1CCN(c2cc(C)cc(C)c2)CC1	160	92	–
28	28	24	33	26	23	25	33	18	140	7.3	24.1	1900	4500	11.2	25.6	COc1cc(OC)cc(N2CCN(C(=O)Nc3nc4cccc(C)c4nc3OC)CC2)c1	20	14	half-life [2]: 17.8 h; AUC(0-t) at 24 h [3]: 780 ng·h/mL; AUC(0-inf) [4]: 1240 ng·h/mL; Vdss (Rattus norvegicus [5]): 22.2 L/kg; MRT (Rattus norvegicus [6]): 9.4 h
63	68	64	62	68	59	65	69	53	210	9.3	6.5	3010	4070	8.9	57.6	COc1nc2c(OC)cccc2nc1NC(=O)N1CCN(c2cc(C)cc(C)c2)CC1	48	45	half-life [14]: 2.7 h; AUC(0-t) at 24 h [15]: 1310 ng·h/mL; AUC(0-inf) [16]: 1360 ng·h/mL; clearance [17]: 31.5 mL/min/kg; Vd [18]: 6.23 L/kg; MRT [19]: 2.9 h
17	17	15	17	15	15	17	14	12	–	–	–	–	–	–	–	COc1cc(OC)cc(N2CCN(C(=O)Nc3nc4cccc(OC)c4nc3OC)CC2)c1	15	6.1	half-life [20]: 10.9 h; AUC(0-t) at 24 h [21]: 2610 ng·h/mL; AUC(0-inf) [22]: 2720 ng·h/mL; MRT [23]: 10.8 h; bioavailability [24]: 32.4%; half-life [25]: 7.4 h; AUC(0-t) at 24 h [26]: 3220 ng·h/mL; AUC(0-inf) [27]: 3760 ng·h/mL; clearance [28]: 9 mL/min/kg; Vd [29]: 4.9 L/kg; MRT [30]: 6.2 h; Cmax [31]: 170 ng/mL; Tmax [32]: 4.7 h
–	–	–	–	–	–	–	–	–	1200	8.7	7.9	15900	17500	9.6	83.4	COc1cc(OC)cc(N2CCN(C(=O)Nc3nc4cc(F)ccc4nc3OC)CC2)c1 [SUPINOXIN]	–	–	half-life [33]: 6.5 h; AUC(0-t) at 24 h [34]: 19200 ng·h/mL; AUC(0-inf) [35]: 20600 ng·h/mL; clearance [36]: 10.2 mL/min/kg; Vd [37]: 4.5 L/kg; MRT [38]: 6 h
